Bioassay records deposited in PubChem BioAssay by The Scripps Research Institute Molecular Screening Center.
M1 PAM parental: nonselective calcium activators in parental CHO-K1 cells, primary screen, counter-screen for M1 PAM project, cell-based, Fluo-8 calcium fluorescence, full deck, 1536-well; ATP EC20; 0% at ATP EC20, 100% at ATP max; activation, % at 3 µM; actives 0.02% (n = 360,000); AID 602247, 2012;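 active means activation above the run cutoff, the mean activation of all test compounds plus 3 SD, cut at about 40% in these data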;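 further: peak over basal fluorescence ratio in a 140 s read after ATP addition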
CHO-K1 Ca antag: nonselective inhibitor or artifact in parental CHO-K1 cells; ATP-induced calcium, Fluo-8 fluorescence; AID 602250; inhibition, % at 3 µM; actives 0.6% (n = 360,000);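 active means inhibition above a per-plate cutoff, the plate's mean sample inhibition plus 3 SD, cut at about 24% in these data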
zfTRPN1 agonist: zebrafish TRPN1 channel agonists, primary screen, cell-based, HEK293, calcium fluorescence; transient receptor potential cation channel N1 (TRPN1/NompC), Danio rerio; HEK293 zebrafish TRPN1-YFP, Fluo-8 calcium fluorescence; 100% = response to 87 µM carbachol; activation, % at 3 µM; actives 0.18% (n = 220,000); AID 1424, 2008;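 active means activation above its plate's cutoff, the mean activation of test wells on that plate plus 3 SD, cut at about 19% in these data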
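Assay system: Zebrafish TRPN1-YFP in HEK293 cells | Incubation: Dye loading 1 h at 37 °C, then 30 min room temperature | Measured by: Kinetic Fluo-8 fluorescence, ex 470-495, em 515-575 nm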
M1 ag parental: counter-screen for M1 agonists: effect in parental CHO-K1 cells | activation, % at 3 µM | actives 0.48% (n = 360,000) | Fluo-8 calcium fluorescence; scaled to maximal ATP response, vehicle zero | AID 602248, 2012; in the data active means activation above about 15%;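 further: untransfected CHO-K1 host cells lacking M1 receptor as counterscreen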
TRPML3 ag: human TRPML3 channel agonists, primary screen, cell-based, HEK293 TRPML3-YFP, Fluo-8 calcium fluorescence, 3 µM | actives 0.29% (n = 220,000) | AID 1448, 2008 | activation, % at 3 µM | 100% = the carbachol control signal;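 active means activation above its plate's cutoff, the mean activation of the plate's test wells plus 3 SD, cut at about 12% in these data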
Target sequence (Q8TDD5 whole entry, looked up): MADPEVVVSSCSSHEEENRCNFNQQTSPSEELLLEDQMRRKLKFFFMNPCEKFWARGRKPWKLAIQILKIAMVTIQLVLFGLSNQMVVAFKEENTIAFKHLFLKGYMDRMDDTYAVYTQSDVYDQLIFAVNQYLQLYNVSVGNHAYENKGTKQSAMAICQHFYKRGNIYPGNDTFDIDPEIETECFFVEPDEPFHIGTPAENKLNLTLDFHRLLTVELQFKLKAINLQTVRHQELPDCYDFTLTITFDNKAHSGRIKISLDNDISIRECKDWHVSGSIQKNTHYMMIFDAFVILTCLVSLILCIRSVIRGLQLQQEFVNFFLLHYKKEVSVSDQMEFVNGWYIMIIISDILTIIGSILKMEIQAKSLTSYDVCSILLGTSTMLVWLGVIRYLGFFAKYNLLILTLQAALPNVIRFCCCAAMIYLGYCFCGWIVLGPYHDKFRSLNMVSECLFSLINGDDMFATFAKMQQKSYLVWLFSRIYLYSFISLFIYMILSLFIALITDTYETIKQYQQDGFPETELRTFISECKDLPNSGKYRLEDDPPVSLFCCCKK
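Test system: TRPML3-YFP stable HEK293 cells. Doses: single point at 3 µM. Incubation: dye loading 1 h 37 °C then 30 min ambient, 125 s read. Signal: Fluo-8 calcium dye fluorescence, ex 470-495, em 515-575 nm. Measure: percent activation from peak-to-basal fluorescence ratio, scaled between DMSO and carbachol.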
Large screens that a line does not name were inactive. This is a sample that favours compounds with a hit; in the whole collection about 1.2% have one here.

CC(=O)Oc1ccc2c(c1)Oc1cc(OC(C)=O)ccc1C21OC(=O)c2ccccc21	CHO-K1 Ca antag 101, zfTRPN1 agonist active, M1 ag parental 824, TRPML3 ag 506
Cc1ccc(CS(=O)(=O)c2cn(CC(=O)Nc3ccon3)c3ccccc23)cc1	M1 ag parental 19 (no result: zfTRPN1 agonist, TRPML3 ag)
OCC#CCSc1nnc(-c2ccncc2)o1	CHO-K1 Ca antag 37
CCOC(=O)Cn1nc(C)c(NC(=O)CCc2ccc(OC)cc2)c1C	M1 ag parental 17
CC12CCC(CC1O)C2C(=O)O (centres undefined)	none (no result: zfTRPN1 agonist, TRPML3 ag)
COc1cc(CNCc2ccc(Br)cc2)cc(OC)c1	M1 ag parental 15 (no result: zfTRPN1 agonist, TRPML3 ag)
CCOC(=O)C1=C(O)CSC1=Nc1ccc(Cl)cc1	CHO-K1 Ca antag 27
O=C(Cc1ccc(Cl)cc1)Nc1ccccc1Sc1ccccc1	none
CN(C)S(=O)(=O)c1cccc(NC(=O)c2ccc(COc3ccccc3)cc2)c1	CHO-K1 Ca antag 30, M1 ag parental 18 (no result: zfTRPN1 agonist, TRPML3 ag)
Oc1ccccc1N=Cc1c(O)ccc2oc3c(c12)CCCC3	M1 ag parental 16
CCSc1nnc(-c2ccncc2)o1	none
COc1cc(/C=C/C(=O)CC(=O)/C=C/c2ccc(O)c(OC)c2)ccc1O	CHO-K1 Ca antag 29, M1 ag parental 19
CCSc1nsc(NC(=O)Nc2cccc(OC)c2)n1	M1 ag parental 17 (no result: zfTRPN1 agonist, TRPML3 ag)
COC(=O)c1cc(=O)nc(NN=Cc2ccc(OC)cc2)s1	CHO-K1 Ca antag 24 (no result: zfTRPN1 agonist, TRPML3 ag)
CCOC(=O)C1C(=O)C=C(/C=C/c2ccc(N(C)C)cc2)CC1c1ccccc1 (centres undefined)	M1 ag parental 22
CN1OC[C@@H]2CN[C@H](c3ccc(-c4cc5ccccc5o4)cc3)C[C@@H]21	none (no result: zfTRPN1 agonist, TRPML3 ag)
O=C(NCCN1C(=O)S/C(=C\c2ccccc2)C1=O)c1cc(S(=O)(=O)N2CCOCC2)c(Cl)cc1Cl	M1 ag parental 15
CC1NC(=O)c2cc3ccccc3cc2-n2c1nc1cc(Cl)ccc1c2=O (centres undefined)	none (no result: zfTRPN1 agonist, TRPML3 ag)
CCCCN1Cc2ccccc2Oc2cc(Br)ccc2S1(=O)=O	none (no result: zfTRPN1 agonist, TRPML3 ag)
CC(=O)c1cnc(Nc2ccccc2)s1	none
CCCn1c(C(C)NC(=O)c2ccccc2)n[nH]c1=S (centres undefined)	M1 ag parental 17
Cc1ccc2nc(NC(=O)COC(=O)CSc3nc(C)cc(C)n3)sc2c1	none
COc1cccc(CNC(=O)c2ccc(F)c(S(=O)(=O)N3CCCCC3)c2)c1	none (no result: zfTRPN1 agonist, TRPML3 ag)
CCn1c(CNC(=O)c2ccccc2F)cc2ccccc21	none (no result: zfTRPN1 agonist, TRPML3 ag)
Cc1cn([C@H]2C[C@H](O)[C@@H](CCC(=O)NCC3CCCO3)O2)c(=O)[nH]c1=O (some centres undefined)	none (no result: zfTRPN1 agonist, TRPML3 ag)
Cn1cccc1/C=C1\CC(C(C)(C)C)C/C(=C\c2cccn2C)C1=O (centres undefined)	CHO-K1 Ca antag 24
CS(=O)(=O)Nc1cccc(NC(=O)c2cccc3c(-c4ccc(F)c(F)c4)coc23)c1	none (no result: zfTRPN1 agonist, TRPML3 ag)
CN(c1ccccc1)S(=O)(=O)c1ccc(Cl)c(C(=O)Nc2ccncc2)c1	M1 ag parental 16 (no result: zfTRPN1 agonist, TRPML3 ag)
CC(=O)Nc1ccc(NS(=O)(=O)c2ccc(-c3cnc(C4CC4)o3)cc2)cc1	none (no result: zfTRPN1 agonist, TRPML3 ag)
CC(=O)N1C(=O)C2(NCC(C)N2)c2ccccc21 (centres undefined)	none (no result: zfTRPN1 agonist, TRPML3 ag)
CCNC(=O)CN(c1ccccc1OC)S(=O)(=O)c1cccs1	none
COc1ccc(S(=O)(=O)NC(=O)C2(C)CCN2C(=O)COc2ccc(Cl)cc2)cc1OC (centres undefined)	none (no result: zfTRPN1 agonist, TRPML3 ag)
C=COC(=O)CSc1snc(SCC(=O)OC)c1C#N	none
C/C(=N\O)C(=O)NCc1ccncc1	CHO-K1 Ca antag 25
CCn1c(CNC(=O)c2ccccc2F)cc2cc(C)ccc21	CHO-K1 Ca antag 31 (no result: zfTRPN1 agonist, TRPML3 ag)
COc1ccc([C@H]2CN(c3ccc(OC)cc3)C(=O)[C@@H]2CC(=O)Nc2ccccc2)cc1	none (no result: zfTRPN1 agonist, TRPML3 ag)
CC(=O)c1cccc(NS(=O)(=O)c2ccc(-c3cnc(C4CC4)o3)cc2)c1	M1 ag parental 16 (no result: zfTRPN1 agonist, TRPML3 ag)
C[C@@H]1CN([C@H](C)CO)C(=O)CCCn2nncc2CO[C@@H]1CN(C)C(=O)NC1CCCCC1	none (no result: zfTRPN1 agonist, TRPML3 ag)
COc1cc(/C=C/C(=O)/C=C(O)/C=C/c2ccc(O)c(OC)c2)ccc1O	none (no result: zfTRPN1 agonist, TRPML3 ag)
Cc1ccc(/C=C/c2nc3ccccc3c(=O)n2CCc2ccccc2)cc1	CHO-K1 Ca antag 26
Cc1ccccc1/C=C/c1nc2ccccc2c(=O)n1CCc1ccccc1	none
COC(=O)c1ccc2nc(-c3ccc(OC)c(OC)c3)c(Cc3cccc(F)c3)n2c1	none (no result: zfTRPN1 agonist, TRPML3 ag)
Cc1cc2ncn(CCC(=O)NC3CCCC3)c2cc1C	M1 ag parental 19
CC(C)c1cc(C(C)C)c(S(=O)(=O)NC(c2ccccn2)C23CC2C3)c(C(C)C)c1 (centres undefined)	none (no result: zfTRPN1 agonist, TRPML3 ag)
O=C(c1ccc(Cl)cc1)N1CCN(c2cc(=O)[nH]nc2-c2ccccc2)CC1	CHO-K1 Ca antag 28
O=C(CCl)Nc1ccccc1Sc1ccccc1	CHO-K1 Ca antag 24
O=C(c1ccco1)N1CCN(c2ccc(Cl)cc2)CC1	none
COc1ccc(N(C(=O)c2ccn[nH]2)C(C(=O)NC(C)(C)C)c2ccc(F)cc2)cc1 (centres undefined)	none
COc1ccc(C2c3ccc4ccccc4c3Oc3ncn(Cc4ccco4)c(=N)c32)cc1OC (centres undefined)	CHO-K1 Ca antag 26
NS(=O)(=O)c1cccc(NC(=O)CN2CCc3ccccc32)c1	none
Cc1ccc(S(=O)(=O)n2nc(OC(=O)c3ccccc3C)cc2N)cc1	none (no result: zfTRPN1 agonist, TRPML3 ag)
CCCCC[C@H](C)N1C[C@@H](COCc2ccccc2)Oc2cc(N3CCC[C@@H]3COC)ccc2S1(=O)=O	none (no result: zfTRPN1 agonist, TRPML3 ag)
O=S(=O)(Nc1ccc(Nc2ccccc2)cc1)c1ccc(F)cc1	CHO-K1 Ca antag 24 (no result: zfTRPN1 agonist, TRPML3 ag)
CC(=O)Nc1ccc(S(=O)(=O)NCC(=O)OCC(=O)NCc2ccco2)cc1	CHO-K1 Ca antag 28 (no result: zfTRPN1 agonist, TRPML3 ag)
Cc1ccc(NC(=O)/C(=C\c2ccc([N+](=O)[O-])cc2)NC(=O)c2ccccc2)cc1	none
C=CCn1c(C(C)NC(=O)c2ccccc2)n[nH]c1=S (centres undefined)	none
CC(c1ccccc1C(O)(c1ccccc1)c1ccccc1)N(C)C (centres undefined)	zfTRPN1 agonist 22, M1 ag parental 23, TRPML3 ag 15
CCSc1nsc(NC(=O)Nc2ccccc2F)n1	none (no result: zfTRPN1 agonist, TRPML3 ag)
COc1ccc(OC(C)C(=O)N2CCc3ccccc3C2)cc1 (centres undefined)	CHO-K1 Ca antag 25
CC(C)(C)c1ccc(C(=O)CCC(=O)OCC(=O)NCCc2ccc(S(N)(=O)=O)cc2)cc1	M1 ag parental 20 (no result: zfTRPN1 agonist, TRPML3 ag)
Cc1noc(C)c1C(c1ccccc1)S(=O)(=O)c1ccccc1 (centres undefined)	CHO-K1 Ca antag 28
C=CCSc1nsc(NC(=O)Nc2ccc(F)cc2)n1	CHO-K1 Ca antag 25 (no result: zfTRPN1 agonist, TRPML3 ag)
